Measured values from article PMC2762272 (Bioorganic & medicinal chemistry, 2009).
One block for each molecule: values may come before it.

What was measured:
[1] = system: human T-lymphocyte Molt4/C8 cells; test: Cell growth inhibitory activity, Molt/4; assay type: cell-based; settings: Molt4/C8, 48 h, read-out: IC50 Molt4/C8
[2] = system: K562 (human chronic myelogenous leukemia) cells; test: Flow cytometric analysis of cell cycle distribution; assay type: cell-based; settings: 24 h, compound at concentration inhibiting 100% cell growth
bovine brain tubulin = test: Inhibition of tubulin polymerization; assay type: biochemical
[3] = system: K562 (human chronic myelogenous leukemia) cells; test: Concentration inhibiting 100% cell growth of K562 cells; assay type: cell-based
[4] = system: murine leukemia (L1210) cells; test: Cell growth inhibitory activity, L1210; assay type: cell-based; settings: Mus musculus, L1210, 48 h, read-out: IC50 L1210
Summary of the method: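 Murine leukemia cells at 300,000-500,000 cells/mL were mixed 1:1 with dilutions of test compound and incubated at 37 °C for two days. Cell number was counted with a Coulter counter. IC50 is the concentration inhibiting proliferation by 50%, taken from dose–response curves as mean ± SE of at least three independent experiments.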

[5] = system: L1210, FM3A, Molt/4, CEM and HeLa cells; test: Cell growth inhibitory activity, panel of cell lines; assay type: cell-based, murine and human; settings: for IC50: read-out: IC50 values, range over the cell lines
Summary of the method: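 Murine L1210 leukemia and FM3A mammary carcinoma cells, and human Molt 4, CEM (T-lymphocyte) and HeLa (cervix carcinoma) cells. Cells were suspended at 300,000–500,000 cells/mL and mixed 1:1 with serial dilutions of test compound. Incubated 2 days at 37 °C, then cell number counted with a Coulter counter. IC50 (50% inhibition of proliferation) was taken from dose–response curves as mean ± SE of ≥3 independent experiments.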

[6] = system: murine mammary carcinoma (FM3A) cells; test: Cell growth inhibitory activity, FM3A; assay type: cell-based; settings: Mus musculus, 48 h, read-out: IC50 FM3A/0
[7] = system: human cervix carcinoma (HeLa) cells; test: Cell growth inhibitory activity, HeLa; assay type: cell-based

Compound: COc1cc(C(=O)c2oc3ccc(O)cc3c2C)cc(OC)c1OC [Compound 4w, (5-Hydroxy-3-methylbenzofuran-2-yl)(3,4,5-trimethoxyphenyl)methanone]
sub-G0–G1 peak (apoptotic peak, A) [2]: 20–44%

Compound: COc1cc(C(=O)c2oc3cccc(OC)c3c2C)cc(OC)c1OC [Compound 4p, (4-Methoxy-3-methylbenzofuran-2-yl)(3,4,5-trimethoxyphenyl)methanone]
effect on cell cycle distribution [2]: accumulate in late S phase | sub-G0–G1 peak (apoptotic peak, A) [2]: 20–44%

Compound: COc1cc(C(=O)c2oc3cc(F)ccc3c2C)cc(OC)c1OC [Compound 4u, (6-Fluoro-3-methylbenzofuran-2-yl)(3,4,5-trimethoxyphenyl)methanone]
antitubulin polymerization activity (in words) (bovine brain tubulin): weak antitubulin polymerization activity | effect on cell cycle distribution [2]: accumulate in late S phase | sub-G0–G1 peak (apoptotic peak, A) [2]: 20–44% | concentration able to inhibit 100% cell growth after 24 h [3]: 1.62 µM

Compound: COc1cc(C(=O)c2cc3c(OC)cccc3o2)cc(OC)c1OC [Compound 4b, (4-Methoxybenzofuran-2-yl)(3,4,5-trimethoxyphenyl)methanone]
sub-G0–G1 peak (apoptotic peak, A) [2]: 20–44%

Compound: COc1cc(C(=O)c2cc3cc(OC)c(OC)c(OC)c3o2)cc(OC)c1OC [Compound 4k, (5,6,7-Trimethoxybenzofuran-2-yl)(3,4,5-trimethoxyphenyl)methanone]
IC50 [1]: > 10000 nM

Compound: COc1ccc(/C=C\c2cc(OC)c(OC)c(OC)c2)cc1O [CA4, combretastatin A-4]
IC50 [4]: 2.8 ± 1.1 nM

Compound: COc1ccc2cc(C(=O)c3cc(OC)c(OC)c(OC)c3)oc2c1 [Compound 4d, (6-Methoxybenzofuran-2-yl)(3,4,5-trimethoxyphenyl)methanone]
IC50 [5]: 59 to 110 nM

Compound: COc1ccc2c(C)c(C(=O)c3cc(OC)c(OC)c(OC)c3)oc2c1 [Compound 4r, (6-Methoxy-3-methylbenzofuran-2-yl)(3,4,5-trimethoxyphenyl)methanone]
IC50 [5]: 3 to 27 nM

Compound: COc1ccc2cc(C(OC)c3cc(OC)c(OC)c(OC)c3)oc2c1 (stereo not shown) [Compound 4aa, 6-methoxy-2-(methoxy(3,4,5-trimethoxyphenyl)methyl)benzofuran]
IC50 [1]: > 10000 nM

Compound: COc1ccc2c(N)c(C(=O)c3cc(OC)c(OC)c(OC)c3)oc2c1 [Compound 3a]
IC50 [5]: 87 to 430 nM | IC50 [4]: 430 ± 40 nM | IC50 [6]: 280 ± 160 nM

Compound: CCOc1ccc2c(C)c(C(=O)c3cc(OC)c(OC)c(OC)c3)oc2c1 [Compound 4t, (6-Ethoxy-3-methylbenzofuran-2-yl)(3,4,5-trimethoxyphenyl)methanone]
fold increase of activity relative to 4r [7]: 2 fold | fold increase of activity relative to 4r ([5]; L1210, FM3A, Molt/4 and CEM cells): 10 fold | IC50 [5]: 1.2 to 6.3 nM

Compound: COc1cc(C(=O)c2cc3cc(Cl)ccc3o2)cc(OC)c1OC [Compound 4g, (5-Chlorobenzofuran-2-yl)(3,4,5-trimethoxyphenyl)methanone]
IC50 [1]: > 10000 nM

Continued, in another order:

IC50 [1]: > 10000 nM
Compound: COc1cc(C(=O)c2cc3cc(O)ccc3o2)cc(OC)c1OC [Compound 4l, (5-Hydroxybenzofuran-2-yl)(3,4,5-trimethoxyphenyl)-methanone]

IC50 [1]: > 10000 nM
Compound: COc1cc(C(=O)c2cc3ccc(OC)c(O)c3o2)cc(OC)c1OC [Compound 4i, (7-Hydroxy-6-methoxybenzofuran-2-yl)(3,4,5-trimethoxyphenyl)methanone]

IC50 [1]: 100 ± 10 nM
Compound: COc1ccc2cc(C(=S)c3cc(OC)c(OC)c(OC)c3)oc2c1 [Compound 4y, (6-methoxybenzofuran-2-yl)(3,4,5-trimethoxyphenyl)methanethione]

IC50 [1]: > 10000 nM
Compound: COc1ccc2c3c(oc2c1)C(=O)c1cc(OC)c(OC)c(OC)c1-3 [Compound 4ac, 3,8,9,10-tetramethoxy-6H-benzo[b]indeno[1,2-d]furan-6-one]
antiproliferative activity (in words) ([5]; five cell lines): completely inactive

IC50 [1]: > 10000 nM
Compound: COc1cc(C(=O)c2cc3ccc(O)cc3o2)cc(OC)c1OC [Compound 4m, (6-Hydroxybenzofuran-2-yl)(3,4,5-trimethoxyphenyl)-methanone]

IC50 [5]: 48 to 78 nM | IC50 [4]: 65 ± 5 nM | IC50 [6]: 59 ± 5 nM
Compound: COc1ccc2c(N(C)C)c(C(=O)c3cc(OC)c(OC)c(OC)c3)oc2c1 [Compound 3b]

IC50 [1]: > 10000 nM
Compound: COc1cc(C(=O)c2cc3cc(Br)ccc3o2)cc(OC)c1OC [Compound 4h, (5-Bromobenzofuran-2-yl)(3,4,5-trimethoxyphenyl)methanone]

IC50 [1]: > 10000 nM
Compound: COc1cc(C(=O)c2cc3cccc(O)c3o2)cc(OC)c1OC [Compound 4n, (7-Hydroxybenzofuran-2-yl)(3,4,5-trimethoxyphenyl)-methanone]
